Test results: PubChem BioAssay
Calls of active or inactive are those of the source.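 How the source made its calls, unless noted: active means potentiation averaged over duplicate wells exceeding buffer-only control mean by more than 3 SD; inactive means the rest.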

Assays:
[1] = thallium flux activation in parental CHO cells, counter-screen for KCNQ1 potentiator project (AID 493006;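 active means duplicate-averaged activation above buffer control mean plus 5 SD of those controls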); conditions: parental CHO-K1 cells, FluxOR thallium flux, at 10 µM; hits give high values
Summary of the method: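 Test system: parental CHO-K1 cells, FluxOR dye-loaded / Probe or stimulus: potassium plus thallium depolarizing stimulus, 5x stock 12.5 mM K2SO4, Tl2SO4 / Timing: overnight 37 °C plating, 90 min dye, 20 min dark compound / Measured by: kinetic thallium-flux fluorescence / Read-out: max-minus-min fluorescence over baseline, percent of buffer-to-R-L3 span / Benchmarks: buffer and R-L3 controls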

[2] = biological target: Potassium voltage-gated channel subfamily KQT member 1 (Homo sapiens) (UniProt P51787); assay: KCNQ1 potassium channel potentiators, confirmation, FluxOR thallium flux, CHO cells, duplicates (AID 493007); conditions: KCNQ1 cell line, FluxOR thallium flux fluorescence, at 10 µM; hits give high values, % of reference activator effect, buffer zero;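 on outcome: cells depolarized by a potassium plus thallium sulfate stimulus after compound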;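 on potentiation: 0% = buffer-only wells and 100% = R-L3 activator control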
Potassium voltage-gated channel subfamily KQT member 1 (Homo sapiens), sequence (P51787 whole entry, looked up): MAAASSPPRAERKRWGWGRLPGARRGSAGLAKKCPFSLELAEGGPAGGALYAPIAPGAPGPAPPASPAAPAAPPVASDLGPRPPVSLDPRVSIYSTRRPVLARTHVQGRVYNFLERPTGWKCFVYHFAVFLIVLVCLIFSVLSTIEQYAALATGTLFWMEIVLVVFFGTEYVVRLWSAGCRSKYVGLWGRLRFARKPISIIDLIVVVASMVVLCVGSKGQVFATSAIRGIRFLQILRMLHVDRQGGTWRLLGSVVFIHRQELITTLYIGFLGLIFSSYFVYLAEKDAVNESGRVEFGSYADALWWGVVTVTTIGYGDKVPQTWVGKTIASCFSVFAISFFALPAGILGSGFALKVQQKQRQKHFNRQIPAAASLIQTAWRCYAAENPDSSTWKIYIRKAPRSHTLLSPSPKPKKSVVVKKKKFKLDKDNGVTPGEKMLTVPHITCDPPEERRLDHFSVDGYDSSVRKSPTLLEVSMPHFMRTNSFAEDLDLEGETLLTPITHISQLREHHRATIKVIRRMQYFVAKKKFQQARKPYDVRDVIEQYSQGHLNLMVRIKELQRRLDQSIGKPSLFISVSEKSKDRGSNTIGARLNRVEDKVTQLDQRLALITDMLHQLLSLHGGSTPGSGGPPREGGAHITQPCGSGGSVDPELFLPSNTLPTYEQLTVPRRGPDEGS
Summary of the method: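 Assay system: CHO cells carrying KCNQ1 | Controls: Buffer and R-L3 controls | Schedule: FluxOR dye loading 90 min, compound exposure 20 min, room temperature | Read-out: Baseline-normalized fluorescence change, percent of buffer-to-R-L3 range | Replicates: Each compound tested in duplicate | Technique: Kinetic thallium influx fluorescence with FluxOR dye, 10 s baseline, 110 s post-stimulus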

[3] = biological target: Potassium voltage-gated channel subfamily KQT member 2 (Rattus norvegicus) (UniProt O88943); assay: rat KCNQ2 channel potentiation, selectivity assay for KCNQ1 potentiator project, KCNQ2-CHO-K1 cells (AID 493009;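 active means mean duplicate potentiation above the buffer control mean plus 5 SD of buffer wells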;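 further: assay conditions were tuned for KCNQ1 rather than KCNQ2 modulators; signal is max minus min fluorescence divided by baseline after thallium stimulus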); conditions: FluxOR thallium flux fluorescence, at 10 µM; hits give high values, scaled: buffer 0, activator control 100
Potassium voltage-gated channel subfamily KQT member 2 (Rattus norvegicus), sequence (O88943 whole entry, looked up): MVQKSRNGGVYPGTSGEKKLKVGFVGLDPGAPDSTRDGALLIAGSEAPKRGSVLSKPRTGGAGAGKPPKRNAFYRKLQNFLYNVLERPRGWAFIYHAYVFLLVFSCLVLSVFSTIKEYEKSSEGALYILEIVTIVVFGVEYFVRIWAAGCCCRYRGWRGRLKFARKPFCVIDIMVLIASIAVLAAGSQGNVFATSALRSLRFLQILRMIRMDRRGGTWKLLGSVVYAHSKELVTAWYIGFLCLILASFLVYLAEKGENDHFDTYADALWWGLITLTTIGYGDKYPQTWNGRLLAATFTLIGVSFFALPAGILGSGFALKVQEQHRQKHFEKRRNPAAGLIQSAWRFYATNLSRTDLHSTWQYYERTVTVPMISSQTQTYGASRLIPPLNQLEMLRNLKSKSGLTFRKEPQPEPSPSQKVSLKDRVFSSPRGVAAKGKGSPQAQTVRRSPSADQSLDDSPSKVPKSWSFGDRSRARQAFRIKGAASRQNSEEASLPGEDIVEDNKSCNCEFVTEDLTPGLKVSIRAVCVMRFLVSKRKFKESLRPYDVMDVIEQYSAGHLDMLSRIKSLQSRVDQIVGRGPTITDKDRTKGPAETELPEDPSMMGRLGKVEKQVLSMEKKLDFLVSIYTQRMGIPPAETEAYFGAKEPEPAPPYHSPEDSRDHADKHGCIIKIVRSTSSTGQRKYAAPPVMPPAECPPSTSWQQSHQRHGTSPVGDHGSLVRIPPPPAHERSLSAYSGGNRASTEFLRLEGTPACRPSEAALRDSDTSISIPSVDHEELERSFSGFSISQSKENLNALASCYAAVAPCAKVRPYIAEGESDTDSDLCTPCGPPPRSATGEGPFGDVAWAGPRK

[4] = biological target: Potassium voltage-gated channel subfamily KQT member 1 (Homo sapiens) (UniProt P51787); assay: KCNQ1 channel current potentiators, confirmation, orthogonal assay for KCNQ1 potentiator project, IonWorks patch clamp, KCNQ1-CHO cells (AID 493184;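 active means current rise at least 3 SD above the untreated control mean in each of two repeat wells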); conditions: automated patch clamp current, at 10 µM; hits give high values
Summary of the method: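 Material: KCNQ1-expressing CHO cells; doses: 10 µM final, single point; probe or stimulus: voltage step from -90 mV holding to +40 mV, 2,000 ms; signal: automated voltage clamp, amphotericin B perforated patch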

Row | SMILES | activation [1] | potentiation [2] | potentiation [3] | outcome [4] | outcome [2] | outcome [3] | outcome [1]
1 | COc1cccc(N=Nc2ccc(O)c3ncccc23)c1 | 166% (active) | 44% (active) | 170% (active) | inactive | – | – | –
2 | CN(C(=O)CSc1ncnc2sc(-c3ccccc3)cc12)C1CCS(=O)(=O)C1 (stereo not given) | 529% (active) | 176% (active) | 501% (active) | inactive | – | – | –
3 | Cc1cc(N=Cc2cc(Br)ccc2O)no1 | 144% (active) | – | – | inactive | inactive | inactive | –
4 | CC(=O)c1c(O)cc(C)n(-c2ccc(F)cc2)c1=O | – | – | – | inactive | inactive | inactive | inactive
5 | COc1ccc(C2c3ccc4ccccc4c3Oc3ncn(CCCO)c(=N)c32)cc1 (stereo not given) | – | – | – | inactive | inactive | inactive | inactive
6 | S=c1[nH]c(-c2ccc(Cl)cc2)cs1 | 634% (active) | 206% (active) | 525% (active) | inactive | – | – | –
7 | FC(F)(F)c1cnc2c(c1)[nH]c(=S)n2-c1ccc(Cl)cc1 | 142% (active) | 27% (active) | 178% (active) | inactive | – | – | –
8 | O=C(COC(=O)C1C2CC3OC(=O)C1C3C2)Nc1ccc(Cl)cc1 (stereo not given) | – | – | – | inactive | inactive | inactive | inactive
9 | O=C(CNc1ccc2c(c1)OCO2)N/N=C\c1cn(Cc2ccccc2)c2ccccc12 | – | – | – | inactive | inactive | inactive | inactive
10 | CCOC(=O)c1ccc(Nc2nc(N3CCOCC3)nc(N3CCOCC3)n2)cc1 | – | – | – | inactive | inactive | inactive | inactive
11 | O=C(NC(=S)N1CCc2ccccc21)c1ccc(Br)o1 | 400% (active) | 124% (active) | 440% (active) | inactive | – | – | –
12 | CC1(c2ccc(OC(F)F)cc2)NC(=O)N(CC(=O)Nc2ccc(OC(F)F)cc2)C1=O (stereo not given) | – | – | – | inactive | inactive | inactive | inactive
13 | Cc1c(C(=O)NC(=S)NCc2cccnc2)oc2ccccc12 | – | – | – | inactive | inactive | inactive | inactive
14 | O=C(NCC1CCCO1)c1ccccc1OCc1ccc(F)cc1 (stereo not given) | – | – | – | inactive | inactive | inactive | inactive
15 | C1=Nc2ccccc2CN1c1ccccc1 | – | – | – | inactive | inactive | inactive | inactive
16 | O=C(NC(=S)Nc1nc2ccccc2s1)c1ccco1 | 183% (active) | 31% (active) | 172% (active) | inactive | – | – | –
17 | O=S(=O)(c1cc(F)cc(F)c1)N1CCN(c2ncccn2)CC1 | – | – | – | inactive | inactive | inactive | inactive
18 | NC(=O)NC(=O)C[n+]1cccc(/C=N/O)c1 | – | – | – | inactive | inactive | inactive | inactive
19 | CCn1ncc(CN2CCC(C(=O)Nc3cccc(-c4cccc(F)c4)c3)CC2)c1C | – | – | – | inactive | inactive | inactive | inactive
20 | CCCCCCCCCCCC(=O)NC(Cc1ccc(OC)c([N+](=O)[O-])c1)C(=O)O (stereo not given) | 372% (active) | 116% (active) | 349% (active) | inactive | – | – | –

Row | SMILES | activation [1] | potentiation [2] | potentiation [3] | outcome [4] | outcome [2] | outcome [3] | outcome [1]
21 | COc1cc(OC)cc(C(=O)NC(=S)N(Cc2ccccc2)C(C)C)c1 | 294% (active) | 150% (active) | 380% (active) | inactive | – | – | –
22 | Cc1nn(CC2CC2)c(=O)n1-c1ccc(F)cc1 | – | – | – | inactive | inactive | inactive | inactive
23 | S=c1nc(Cc2ccc(Cl)cc2)[nH]c2ccccc12 | 372% (active) | 148% (active) | 350% (active) | inactive | – | – | –
24 | O=C(OCc1cccc([N+](=O)[O-])c1)c1ccncc1 | – | – | – | inactive | inactive | inactive | inactive
25 | Cc1cc(S(=O)(=O)N2CCOCC2)ccc1OCC(=O)NCc1ccccn1 | – | – | – | inactive | inactive | inactive | inactive
26 | CCCCN(CCCC)C(=S)NC(=O)C(C)(C)C | – | – | – | inactive | inactive | inactive | inactive
27 | CCOC(=O)NC(=S)Nc1ccc(C(C)(C)C)cc1Br | 213% (active) | 123% (active) | 249% (active) | inactive | – | – | –
28 | OCCN1CCN(CCCN2c3ccccc3Sc3ccc(Cl)cc32)CC1 | – | – | – | inactive | inactive | inactive | inactive
29 | CCOC(=O)Cc1csc(NC(=O)CSc2nnnn2-c2ccc(C)cc2C)n1 | – | – | – | inactive | inactive | inactive | inactive
30 | O=C(Nc1ccccc1Cl)N1CCN(c2ccccn2)CC1 | – | – | – | inactive | inactive | inactive | inactive
31 | Cc1cc(C(=O)N/N=C/C=C/c2ccc3c(c2)OCO3)n[nH]1 | – | – | – | inactive | inactive | inactive | inactive
32 | CCNc1nc(NCC)n2c(SCC(=O)Nc3ccc(F)cc3)nnc2n1 | – | – | – | inactive | inactive | inactive | inactive
33 | CCOC(=O)/C(C)=N/NC(=O)c1ccc([N+](=O)[O-])cc1 | 328% (active) | 157% (active) | 349% (active) | inactive | – | – | –
34 | C/C(=N/NC(=S)Nc1cccc(C)c1)c1cccc([N+](=O)[O-])c1 | – | 44.5% (active) | – | inactive | – | inactive | inactive
35 | CCn1c(SCC(N)=O)nc2sc3c(c2c1=O)CCCC3 | 153% (active) | 34% (active) | 147% (active) | inactive | – | – | –
36 | COc1ccc(C)cc1N=Nc1ccc(O)c2ncccc12 | – | – | – | inactive | inactive | inactive | inactive
37 | Cc1cccn2c(=O)nc(SCC(=O)N3N=C(c4cccs4)CC3c3ccc(F)cc3)nc12 (stereo not given) | – | – | – | inactive | inactive | inactive | inactive
38 | Cc1ccc(NC(=O)CCS(=O)(=O)c2cccc3nonc23)c(Br)c1 | – | – | – | inactive | inactive | inactive | inactive
39 | Cc1cccc(-c2nnc(NC(=O)c3ccc(Cl)cc3)o2)c1 | – | 30% (active) | 155% (active) | inactive | – | – | inactive
40 | Cc1ccc(Cn2c(SCC(=O)N3CC(=O)Nc4ccccc43)nc3ccccc3c2=O)cc1 | – | – | – | inactive | inactive | inactive | inactive

Row | SMILES | activation [1] | potentiation [2] | potentiation [3] | outcome [4] | outcome [2] | outcome [3] | outcome [1]
41 | Cn1nnnc1SCC(=O)NCc1ccc2c(c1)OCO2 | – | – | – | inactive | inactive | inactive | inactive
42 | Cc1cc(C)c(NC(=O)CN2C(=O)NC3(CCCc4ccccc43)C2=O)c(Cl)c1 (stereo not given) | – | – | – | inactive | inactive | inactive | inactive
43 | Cc1cccc(NC(=O)c2ccc(COc3ccccc3[N+](=O)[O-])o2)n1 | – | – | – | inactive | inactive | inactive | inactive
44 | O=C(O)CCC(=O)Nc1ccc(S(=O)(=O)c2ccc(NC(=O)CCC(=O)O)cc2)cc1 | – | – | – | inactive | inactive | inactive | inactive
45 | C/C(=N\Nc1nc2ccccc2[nH]1)c1ccc(Cl)s1 | – | – | 156% (active) | inactive | inactive | – | inactive
46 | O=C1N(Cc2ccc(F)cc2)CCN1c1ccc(F)cc1 | 149% (active) | 22% (active) | 144% (active) | inactive | – | – | –
47 | Cc1sc2nc(CN3CCOCC3)[nH]c(=S)c2c1C | 312% (active) | 69.5% (active) | 292% (active) | inactive | – | – | –
48 | Cc1ccc(C(=O)CC(=O)c2cccc(F)c2)c(O)c1 | 156% (active) | 35% (active) | 150% (active) | inactive | – | – | –
49 | CC(Oc1ccc(Br)cc1)C(=O)N1CCC(C(N)=O)CC1 (stereo not given) | – | – | – | inactive | inactive | inactive | inactive
50 | CCOC(=O)c1ccc(-c2ccc(C3Nc4ccccc4C(=O)N3O)o2)cc1 (stereo not given) | – | – | – | inactive | inactive | inactive | inactive
51 | CC(C)(C)c1ccc(C(=O)NC(=S)Nc2nc3c(s2)CCCC3)cc1 | 210% (active) | 91% (active) | 217% (active) | inactive | – | – | –
52 | COc1ccccc1C(=O)NNC(=O)C(=O)Nc1cccc(Cl)c1C | 612% (active) | 206% (active) | 580% (active) | inactive | – | – | –
53 | CC(=O)OCC(=O)[C@@]1(OC(C)=O)[C@@H](C)C[C@H]2[C@@H]3C[C@H](F)C4=CC(=O)C=C[C@]4(C)[C@@]3(F)[C@@H](O)C[C@@]21C | – | – | – | inactive | inactive | inactive | inactive
54 | CCOC(=O)c1cnc2c(C)c(Cl)ccc2c1N1CCN(CC)CC1 | – | – | – | inactive | inactive | inactive | inactive
55 | Cc1cc(NC(=O)CCC(=O)N(C2CC2)C(C(=O)NC(C)(C)C)c2ccccc2Cl)no1 (stereo not given) | – | 25.5% (active) | – | inactive | – | inactive | inactive
56 | Cc1cc(C=NCCO)c(C)n1-c1cc(Cl)ccc1Cl | – | – | – | inactive | inactive | inactive | inactive
57 | COC(=O)c1sc(-c2ccccc2)cc1NC(=O)C1CC1 | – | – | – | inactive | inactive | inactive | inactive
58 | Cc1sc(N/N=C/c2ccco2)nc1-c1ccccc1 | – | – | – | inactive | inactive | inactive | inactive
59 | Oc1c(Cl)cc(Cl)cc1C=Nc1ccc2c(c1)OCCO2 | 174% (active) | 25.5% (active) | – | inactive | – | inactive | –
60 | N#CC1=C(Nc2ccccc2)SC=C(c2ccc(Br)cc2)N=C1N1CCOCC1 | – | – | – | inactive | inactive | inactive | inactive
